Experiment [1] addresses T1, Ectonucleotide pyrophosphatase/phosphodiesterase family member 1 (Homo sapiens) (UniProt P22413).
T1 sequence (whole entry): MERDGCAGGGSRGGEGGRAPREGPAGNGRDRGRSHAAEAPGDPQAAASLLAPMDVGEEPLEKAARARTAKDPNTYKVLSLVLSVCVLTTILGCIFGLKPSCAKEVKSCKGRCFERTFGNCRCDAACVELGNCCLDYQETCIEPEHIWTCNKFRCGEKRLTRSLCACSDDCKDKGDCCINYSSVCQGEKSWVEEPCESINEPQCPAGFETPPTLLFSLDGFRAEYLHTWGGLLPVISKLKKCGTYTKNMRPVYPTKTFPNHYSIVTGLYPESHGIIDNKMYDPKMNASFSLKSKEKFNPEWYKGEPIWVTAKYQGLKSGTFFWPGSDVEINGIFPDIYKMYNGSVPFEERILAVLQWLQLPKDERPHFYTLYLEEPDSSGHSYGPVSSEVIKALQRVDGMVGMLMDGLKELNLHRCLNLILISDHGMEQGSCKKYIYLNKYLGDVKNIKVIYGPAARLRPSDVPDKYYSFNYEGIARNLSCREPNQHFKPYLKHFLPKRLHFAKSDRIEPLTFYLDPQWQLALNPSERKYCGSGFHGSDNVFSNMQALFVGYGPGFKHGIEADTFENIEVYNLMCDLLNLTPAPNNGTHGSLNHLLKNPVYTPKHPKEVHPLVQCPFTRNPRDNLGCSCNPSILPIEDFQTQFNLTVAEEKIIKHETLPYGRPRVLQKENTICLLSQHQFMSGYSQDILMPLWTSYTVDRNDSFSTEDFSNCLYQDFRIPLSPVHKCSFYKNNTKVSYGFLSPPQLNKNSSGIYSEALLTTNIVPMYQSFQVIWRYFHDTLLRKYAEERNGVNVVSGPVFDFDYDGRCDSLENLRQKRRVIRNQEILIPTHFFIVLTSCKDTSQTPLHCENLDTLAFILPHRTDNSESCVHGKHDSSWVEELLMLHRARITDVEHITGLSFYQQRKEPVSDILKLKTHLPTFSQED
As to the kind of experiment: Inhibition of human NPP1 expressed in COS7 cells assessed as production of p-nitrophenol using pnp-TMP as the substrate preincubated at 100 uM for 3 mins before substrate addition measured after 15 mins […]. The note with it: COS-7. It is filed as cell-based. The essentials: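 Crude extracts of COS-7 cells transiently transfected with human NPP1 or NPP3, preincubated 3 min at 37 °C in 1 mM CaCl2, 140 mM NaCl, 5 mM KCl, 50 mM Tris pH 8.5 with analogue at 100 μM. Reaction started with 100 μM pnp-TMP; p-nitrophenol at 410 nm after 15 min. Activity without analogue set as 100%. Mean ± SD of 3−6 experiments in triplicate.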

In experiment [2] the target is T1, Ectonucleotide pyrophosphatase/phosphodiesterase family member 1 (Homo sapiens). As to the kind of experiment: Competitive inhibition of human NPP1 expressed in COS7 cells assessed as production of p-nitrophenol using pnp-TMP as the substrate preincubated at 25 to 100 uM for 3 mins before substrate addition measured after 15 mins by Dixon/Cornish Bowden method. It is filed as cell-based. The note with it: COS-7. In outline:
(§1)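 Crude protein extract from COS-7 cells transiently transfected with human NPP1 (sonicated, debris cleared at 300g), preincubated 3 min at 37 °C with inhibitor (0, 25, 50, 100 μM) in 1 mM CaCl2, 140 mM NaCl, 5 mM KCl, 50 mM Tris pH 8.5. pnp-TMP (25, 50, 100 μM) added; p-nitrophenol read at 410 nm after 15 min. Ki,app and inhibition type from Dixon and Cornish-Bowden plots, three independent experiments.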

In experiment [3] the target is T2, Ectonucleotide pyrophosphatase/phosphodiesterase family member 1 (Homo sapiens, UniProt P22413).
T2 sequence (P22413 whole entry): T1 sequence (whole entry)
As to the kind of experiment: Mixed type inhibition of human NPP1 expressed in COS7 cells assessed as production of p-nitrophenol using pnp-TMP as the substrate preincubated for 3 mins before substrate addition measured after 15 mins by Dixon/Cornish Bowden method. The experiment is classed as cell-based, COS-7. To be noted: read-out: Ki(app). In outline:
as §1

For experiment [4], the target named is T1, Ectonucleotide pyrophosphatase/phosphodiesterase family member 1 (Homo sapiens). Kind of experiment: Inhibition of NPP1 in human HTB-85 cells assessed as production of p-nitrophenol using pnp-TMP at 100 uM measured after 20 mins by spectrophotometry. It is filed as cell-based. The essentials: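 Intact osteocarcinoma HTB85 (SaOS-2) cells in 24-well plates, 0.5 mL incubation mixture, analogue and pnp-TMP each at 100 μM. After 20 min an aliquot was read for p-nitrophenol at 410 nm. Substrate alone set as 100%. Mean ± SD of three experiments in triplicate.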

For experiment [5], the target named is T3, Ectonucleoside triphosphate diphosphohydrolase 3 (Homo sapiens) (UniProt O75355).
T3 sequence (whole entry): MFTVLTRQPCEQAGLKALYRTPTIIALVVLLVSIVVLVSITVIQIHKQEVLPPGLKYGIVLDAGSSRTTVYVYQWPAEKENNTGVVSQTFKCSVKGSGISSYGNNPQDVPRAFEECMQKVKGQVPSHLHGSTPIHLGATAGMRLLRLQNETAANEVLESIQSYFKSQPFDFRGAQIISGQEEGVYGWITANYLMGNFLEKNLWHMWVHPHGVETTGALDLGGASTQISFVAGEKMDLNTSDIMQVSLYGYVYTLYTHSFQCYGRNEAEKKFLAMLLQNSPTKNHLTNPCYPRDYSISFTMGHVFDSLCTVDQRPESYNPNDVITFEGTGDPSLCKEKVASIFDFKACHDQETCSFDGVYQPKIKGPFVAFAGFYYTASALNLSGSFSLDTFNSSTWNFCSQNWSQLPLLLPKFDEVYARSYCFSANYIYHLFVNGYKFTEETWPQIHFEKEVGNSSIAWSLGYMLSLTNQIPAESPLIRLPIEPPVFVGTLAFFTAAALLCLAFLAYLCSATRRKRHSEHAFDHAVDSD
As to the kind of experiment: Inhibition of human NTPDase3 assessed as amount of inorganic phosphate released using ATP as the substrate preincubated at 100 uM for 3 mins before substrate addition after 15 mins by malachite green reagent method. The essentials:
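Crude extracts of COS-7 cells transiently transfected with human NTPDase1, -2, -3 or -8, preincubated 3 min at 37 °C in Tris-Ringer medium pH 7.4 with analogue (final 100 μM). Started with 100 μM ATP, stopped after 15 min with malachite green; released Pi read at 630 nm. ATP alone set as 100%. Mean ± SD of 3−6 experiments in triplicate.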

SMILES strings stand for the structures. Activity calls are given as the source filed them. The calls are words filed in the database; no cut-off is given here. Bounds are passed on as bounds.

Experimental findings from ChEMBL document CHEMBL3085721, “Nonhydrolyzable ATP analogues as selective inhibitors of human NPP1: a combined computational/experimental study” (J Med Chem, 2013) are described below.

Consider `B[P@@](=O)(OC[C@H]1O[C@@H](n2cnc3c(N)nc(SC)nc32)[C@H](O)[C@@H]1O)OP(=O)(O)C(F)(F)P(=O)(O)O`, for which the inhibition in experiment [1] was 90%.
Consider `B[P@@](=O)(OC[C@H]1O[C@@H](n2cnc3c(N)ncnc32)[C@H](O)[C@@H]1O)OP(=O)(O)CP(=O)(O)O`, for which the inhibition result in experiment [2] is “Active”. Moreover, in experiment [3], the Ki stood at 0.5 µM. Further, the results for the inhibition in experiment [4], in experiment [1] and in experiment [5] were 90%, 90% and below 18%, respectively.
As to `CSc1nc(N)c2ncn([C@@H]3O[C@H](COP(=O)(O)C(F)(F)P(=O)(O)O)[C@@H](O)[C@H]3O)c2n1`, the inhibition result in experiment [2] is “Active”. The Ki in experiment [3] is 26 µM. The figures for the inhibition in experiment [4], in experiment [1] and in experiment [5] were 41%, 90% and below 18%, respectively.
In the same order, the values of `B[P@](=O)(OC[C@H]1O[C@@H](n2cnc3c(N)ncnc32)[C@H](O)[C@@H]1O)OP(=O)(O)CP(=O)(O)O` are “Active”, 7 µM, 41%, 80% and below 18%.
In the same order, the values of `B[P@](=O)(OC[C@H]1O[C@@H](n2cnc3c(N)nc(SC)nc32)[C@H](O)[C@@H]1O)OP(=O)(O)CP(=O)(O)O` are “Active”, 56 µM, 90%, 80% and below 18%.
